Measured values: ChEMBL document CHEMBL1122553, “Tetrahydropyrrolo[1,2-a]quinoxalines and tetrahydropyrrolo[1,2-a]pyrido[3,2-a]pyrazines: vascular smooth muscle relaxants and antihypertensive agents” (1984)

Experiments:
Rattus norvegicus = test: Antihypertensive activity expressed as maximal change in systolic blood pressure (SBP) from pretreatment levels at either 1.5 or 4 hr after dosing; format: functional, Artery
Outline: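 Male spontaneously hypertensive rats (Okamoto-Aoki, ~300-400 g), fasted at least 16 h, given a single oral 50 mg/kg dose by stomach tube; groups of four, with vehicle-only controls. Systolic pressure taken indirectly by tail plethysmography after 10 min warming at 38 °C, before dosing and at 1.5 and 4 h after. Reported as X ± SE.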

Oryctolagus cuniculus = species on record: Oryctolagus cuniculus; test: The vascular smooth muscle relaxant activity was expressed as percent relaxation of the developed isometric tension in potassium depolarized rabbit aortic smooth muscle; format: functional, Aorta
Outline: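 Transverse thoracic aorta strips from female New Zealand albino rabbits in Krebs solution (95% O2/5% CO2, 37 °C), held at 4 g isometric tension and equilibrated 90 min. Strips were primed with high-K+ (100 mM) solution plus 2.5 mM CaCl2, rinsed, then recontracted. After 20 min of sustained contraction, drug was added at 10⁻⁵ M final. Tension 20 min later was compared with pre-drug tension and given as % relaxation.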

SMILES	Max SBP (Rattus norvegicus)	Vascular relaxation (Oryctolagus cuniculus)
COc1cccc(OC)c1CN1CC2CCCN2c2ccccc21 (centres undefined)	-5 mmHg	13%
COc1cccc(OC)c1CN1C(=O)C2CCCN2c2ccccc21 (centres undefined)	-19 mmHg	30%
COc1cccc(OC)c1CN1CC2CCCN2c2ncccc21 (centres undefined)	-6 mmHg	54%
c1ccc2c(c1)NCC1CCCN21 (centres undefined)	-17 mmHg	0%
O=C1C2CCCN2c2ccccc2N1Cc1ccccc1 (centres undefined)	-4 mmHg	
O=C1C2CCCN2c2ncccc2N1Cc1ccccc1 (centres undefined)	-39 mmHg	0%
CN(C)CCN1C(=O)C2CCCN2c2ncccc21 (centres undefined)	-22 mmHg	0%
COc1cccc(OC)c1C(=O)N1CC2CCCN2c2ccccc21 (centres undefined)	-13 mmHg	6%
O=C1Nc2ccccc2N2CCCC12 (centres undefined)	-26 mmHg	0%
O=C1C2CCCN2c2ncccc2N1Cc1ccncc1 (centres undefined)	-38 mmHg	0%
COc1cccc(OC)c1CN1C(=O)C2CCCN2c2ncccc21 (centres undefined)	-18 mmHg	5%
O=C1C2CCCN2c2ccccc2N1Cc1ccncc1 (centres undefined)	-2 mmHg	
COC(=O)C1=C(C)NC(C)=C(C(=O)OC)C1c1ccccc1[N+](=O)[O-] [NIFEDIPINE]	-68 mmHg	75%
